Screening results (PubChem BioAssay)
Only some compounds are listed: those with a hit (about 8.9% of all), similar ones and a draw of the others.
HSV replic up: HSV replication enhancement; HSV replication augmentation in cells, fold increase; maximum fold increase; 220,000 compounds, 0.005% hits; in the data active = maximum fold increase above about 1.5; tested in PC3 cells
Lmaj promast: reduces viability of Leishmania major promastigotes; inhibition, % at 10 µM; 200,000 compounds, 9% hits; resazurin fluorescence viability; AID 1063; in the data active = inhibition above about 50%;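 also: promastigotes grown with compound for 44 hours at 28 °C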
Dynein transport: blocks dynein driven cargo transport along microtubules; 3617.4 mouse cells, GR-EGFP nuclear translocation imaging; test concentration mostly 20 µM; stimulated with dexamethasone, 1 µM; hits give low values; z-score, hits read low; 220,000 compounds, 0.47% hits;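 active = plate z-score of nuclear minus cytoplasmic receptor signal below a set negative limit, without overly bright fluorescence or cell loss, cut at about -3.5 in these data, passing the limit was not always enough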;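 also: z-score of nuclear minus cytoplasmic ring GR-EGFP intensity difference per well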
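Buffer or medium – tet-free medium with charcoal-stripped serum · Signal – automated 10x imaging of fixed Hoechst-stained cells · Also added – dexamethasone agonist, 1.0 µM final, for 30 min · Incubation – induction 48 h, compound 1 h, agonist 30 min · Read-out – GR-EGFP nuclear translocation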
MT stabilize HCS: microtubule stabilizers in HeLa cells. HeLa tubulin immunostaining HCS, 24 h; share of cells brighter than vehicle mean+2SD. % tubulin-high responders, % at 10 µM. 200,000 compounds, 0.83% hits. AID 2205;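 active = plate Z-score above 3 for both tubulin-high and condensed-nucleus cell shares, with cell loss under 80%, at 10 µM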;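 also: anti alpha tubulin signal scored within the nucleus-defined area of each cell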
b-catenin transl: beta-catenin nuclear translocation modulation; HeLa beta-catenin nuclear translocation, immunofluorescence imaging; nuclear translocation activity, % at 5 µM; 190,000 compounds, 0.3% hits; AID 1665;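 active = nuclear translocation activity above 50% at 5 µM, with a well cell count of 50 or more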;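 also: per-cell ratio of nuclear to cytoplasmic median beta-catenin stain intensity; plate controls were DMSO negative control for no effect and GSK-3 inhibitor IX positive control for full effect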
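System: Human HeLa cells, endogenous beta-catenin | Compound dosing: 5 µM primary, 0.02–20 µM confirmation | Timing: 24 h compound exposure at 37°C, 5% CO2 | Measured by: Fluorescence imaging of beta-catenin antibody stain plus DAPI | Read-out basis: % activation of per-cell nuclear versus cytoplasmic median beta-catenin signal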
An asterisk follows results filed as active; i = inactive; ? = inconclusive; . = no result given.

SMILES	HSV replic up	Lmaj promast	Dynein transport	MT stabilize HCS	b-catenin transl
N#Cc1ccc(C(=O)Nc2nnc(-c3cccs3)o2)cc1	.	97.8*	-0.527	4.0	-0.6
CN(C)c1ccc(/C=C/C(O)=C2/C(=O)N(C)C3(C)CC2c2ccccc2O3)cc1 (centres undefined)	?	66.2*	-3.42	4.4	-0.1
COc1ccc(-c2cc(C(F)F)n3ncc(C(=O)N4CCN(C(=O)c5ccco5)CC4)c3n2)cc1	i	10.2	-0.231	2.6	0.9
CCOC(=O)c1c(NC(=O)CSc2nc3ccccc3c(=O)n2-c2ccc(F)cc2)sc(C(C)=O)c1C	i	17.4	0.823	4.7	-1.6
CCN1CCN(CCCCSc2ccccc2)CC1	i	77.8*	-0.224	1.8	0.1
CCc1cc(=O)oc2c(C)c(OCC(=O)N3CCCc4ccccc43)ccc12	i	89.2*	0.994	1.3	1.7
O=C(C1COc2ccccc2O1)N1CCCC1 (centres undefined)	i	-0.5	-1.02	1.6	-1.5
C=CCc1ccc(OCCCCNC(C)CC)c(OC)c1 (centres undefined)	i	89.8*	-0.474	3.3	2.1
Cc1cccc(C(=O)N(c2ccccn2)C(C)c2ccco2)c1 (centres undefined)	i	56.5*	0.891	3.3	-1.4
COc1ccc(NC(=O)Cn2c(C)cc(=O)c3ccccc32)cc1	i	-0.8	-0.142	3.1	-1.7
COc1ccc(C)cc1S(=O)(=O)N(CC(=O)N1CCOCC1)Cc1ccccc1	i	-1.2	-0.952	8.7	.
COc1ccc(N2CC(O)=C(c3nc(-c4ccc(F)cc4)cs3)C2=N)cc1Cl	i	-0.4	-0.00134	7.9	4.5
O=C1CN(C(=O)c2ccc(Br)o2)C(c2ccc(F)cc2)c2cc(Cl)ccc2N1 (centres undefined)	i	93.7*	-0.105	3.4	-1.4
COc1ccc2c(c1OC)C(=O)OC2Nc1ccccn1 (centres undefined)	i	-5.1	-0.923	2.1	-1.7
CCOc1ccc(-n2c(Cc3cc(=O)[nH]c(=O)[nH]3)nnc2SCC(=O)NC2CCCC2)cc1	i	-6.1	0.0321	5.1	.
CNc1ccccc1C(C)(C)c1cc(-c2cccc(OC)c2)no1	i	11.7	-0.921	1.8	1.1
N#Cc1cc2c(nc1SCC(=O)Nc1sc3c(c1C#N)CCC3)CCCC2	?	55.4*	-0.184	2.0	1.0
Cc1ccc(C)c(N2CN(Cc3cccnc3)CNC2=S)c1	i	11.8	0.777	5.8	-0.7
CC(C)Cn1c(N)c(C(=O)COC(=O)c2cc(-c3ccccc3)nc3ccccc23)c(=O)n(C)c1=O	i	99.5*	-0.194	8.1	3.3
O=C(CN1C(=O)CSC1=O)Nc1ccc(C(=O)O)cc1	i	-2.7	-0.17	4.8	-2.2
CC1=CC(C)(C)N(S(=O)(=O)c2ccc(C)cc2)c2cc(C)ccc21	i	98.8*	0.698	20.5*	.
CC(=O)c1cccc(Nc2cc(C)nc3c(C)cc(C)cc23)c1	i	100.4*	0.207	2.5	-3.4
CC(OCCN1CCCC1)(c1ccc(F)cc1)c1ccc(F)cc1	i	100.1*	0.896	4.9	-1.4
O=C(C(Cc1ccccc1)N1C(=O)c2ccccc2C1=O)N1c2ccccc2CCc2ccccc21 (centres undefined)	i	57.5*	-0.102	4.4	1.5
N/C(Cc1ccccc1)=N\OC(=O)c1cccc2ccccc12	i	96.6*	0.931	3.8	.
SMILES	HSV replic up	Lmaj promast	Dynein transport	MT stabilize HCS	b-catenin transl
Cc1ccc(/C(N)=N/OC(=O)c2ccc3c(c2)OCO3)cc1	i	51.4*	-0.488	4.0	-0.8
COc1ccccc1NC(=O)/C=C1\NC(=O)CS1	i	88.4*	-1.27	1.9	-1.7
O=C(CNC(=O)c1ccc(N2C(=O)c3ccccc3C2=O)cc1)OCC(=O)c1cccc2ccccc12	i	62.1*	1.26	4.9	-2.8
CCCN(CCC)CCCNC(=S)Nc1ccc2nc3n(c(=O)c2c1)CCCCC3	i	60.8*	-0.382	2.8	.
O=C1c2ccccc2C(=O)c2c1ncn2-c1ccccc1	i	54.8*	0.66	1.6	-1.0
COc1ccc(-c2csc(N=C(N)N)n2)cc1	i	59.6*	2.35	2.8	-0.2
CC1CC(C)CN(S(=O)(=O)c2ccc(C(C)(C)C)cc2)C1 (centres undefined)	i	13.4	0.0102	2.5	-0.5
COc1ccccc1CNC(=O)C1CC(c2cccc([N+](=O)[O-])c2)=NO1 (centres undefined)	i	3.6	0.212	48.5*	-0.5
Cc1ccc2nc(NC(=O)CCNS(=O)(=O)c3cccs3)sc2c1	i	49.0	3.67	3.2	-2.6
CCc1cc(C(c2ccc(OC)c(OC)c2)N2CCOCC2)c(NC(=O)c2ccccc2)s1 (centres undefined)	i	-2.5	-1.05	5.1	-2.6
CCOC(=O)Cn1nnnc1C(CC)N(Cc1cccs1)Cc1cc2ccc(OC)cc2[nH]c1=O (centres undefined)	i	98.8*	0.844	5.1	-0.2
COc1ccc(Nc2nc(N)nc(CN(C)C3CCCCC3)n2)cc1	i	-3.8	-1.04	2.4	-0.9
COc1ccc(Cl)cc1NC(=O)CN(c1ccccc1)S(=O)(=O)N(C)C	i	99.6*	0.0163	2.5	-2.3
COc1ccc(-c2cnnc(N/N=C/c3ccc(O)c(OC)c3)n2)cc1	i	53.6*	-0.0351	3.7	11.6
CC1CCN(C2CCN(C(=O)c3ccccc3F)CC2)CC1	i	.	0.59	.	0.9
Cn1cccc1/C=N/N1CCN(Cc2cccc3ccccc23)CC1	i	.	0.345	.	0.3
COc1ccccc1NC(=S)N(Cc1ccco1)Cc1cc2cc(C)c(C)cc2[nH]c1=O	.	36.5	-0.314	7.5	63.5*
Cc1ccc(-n2cc(C(=O)c3ccc(N4CCN(C)CC4)cc3)nn2)cc1Cl	i	100.5*	-0.246	4.6	-0.5
Cc1cccc(N2CCN(C(=O)CC(NC(=O)c3ccccc3Cl)c3ccccc3)CC2)c1C (centres undefined)	i	95.0*	-0.345	2.2	.
Cc1ccc(/C=N/NC(=O)CCCOc2ccc(Cl)cc2Cl)cc1	i	-1.5	0.402	14.9	115.1*
N#Cc1c(-c2cccs2)cc(-c2cccnc2)nc1N	i	52.9*	0.974	1.8	-0.9
CCOC(=O)c1cc(-c2ccccc2)nc2nc(N3CCCCC3)sc12	i	72.5*	-0.768	2.4	.
Fc1ccc(-n2cc(-c3ccccc3)c3c(NN4CCOCC4)ncnc32)cc1	i	97.2*	0.127	3.5	3.2
Cc1ccc(NC(=O)CCCN2C(=S)NC(C)(C)CC2C)cc1 (centres undefined)	i	-4.3	-0.438	7.0	-3.5
O=C(/C=C/c1ccc(Br)cc1)c1ccc(NC(=O)c2ccco2)cc1	i	88.3*	-0.65	5.7	11.5
Cc1nn(-c2ccc(F)cc2)c(C)c1NS(=O)(=O)c1ccc2ccccc2c1	.	-0.9	-0.951	25.7*	-0.7
Cc1ccc2sc(NNC(=O)c3cc(=O)c4ccccc4o3)nc2c1C	.	0.9	2.64	1.6	-1.0
